The text below walks through data of ChEMBL document CHEMBL1138186, “Dynamic pharmacophore model optimization: identification of novel HIV-1 integrase inhibitors” (J Med Chem, 2006).

As usually defined, the IC50 is the concentration at which inhibition is half-maximal. Low readings indicate greater potency in that assay, high ones weaker potency in that assay.

The target of test [1] is T1, Human immunodeficiency virus type 1 integrase (Human immunodeficiency virus 1, UniProt Q7ZJM1). Kind of test: Inhibition of 3'-processing activity of HIV1 integrase. The procedure, abridged: (§1)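 Then 20 nM 5′-32P-labeled 21-mer oligonucleotide added for 1 h. Quenched with formamide loading dye. % inhibition from 19-mer (3′-processing) or strand transfer product fractions versus DNA-alone and DNA+IN controls. IC50 from log concentration versus % inhibition plot.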
T1 sequence (Q7ZJM1 whole entry): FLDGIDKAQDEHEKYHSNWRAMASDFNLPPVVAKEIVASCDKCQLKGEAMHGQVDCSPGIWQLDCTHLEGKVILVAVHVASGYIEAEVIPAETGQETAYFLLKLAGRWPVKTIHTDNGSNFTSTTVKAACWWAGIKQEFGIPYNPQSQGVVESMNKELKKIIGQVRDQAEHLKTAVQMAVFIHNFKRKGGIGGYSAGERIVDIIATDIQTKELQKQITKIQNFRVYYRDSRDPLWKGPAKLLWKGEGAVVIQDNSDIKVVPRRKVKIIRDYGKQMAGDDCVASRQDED

The target in test [2] is T1, Human immunodeficiency virus type 1 integrase. Put plainly: Inhibition of strand transfer activity of HIV1 integrase. The essentials: as §1

As to `NCCCCCCNC(=O)c1c(O)oc2ccccc2c1=O`, the IC50 in test [1] and in test [2] was more than 100 µM throughout.
For the compound `COc1cc(C(c2c[nH]c3ccccc23)c2c[nH]c3ccccc23)ccc1OCC(=O)O`, the IC50 in test [1] and in test [2] was more than 100 µM in each case.
On to `O=C(O)CCC(=O)Nc1ccc(Cl)c(NC(=O)Cc2ccccc2)c1`, for which the IC50 in test [1] and in test [2] was more than 100 µM throughout.
As to `COc1cccc2cc(-c3csc(Nc4cccc(O)c4)n3)c(=O)oc12`, the IC50 in test [1] and in test [2] was more than 100 µM each time.
Take `Oc1ccc(C(c2c[nH]c3ccccc23)c2c[nH]c3ccccc23)cc1O`: the IC50 was 53 µM in test [1] and 10 µM in test [2].
Taken in the same sequence, the figures for `O=C(O)CCC(=O)Nc1ccc(S(=O)(=O)Nc2ccc(F)cc2)cc1` were more than 100 µM and more than 100 µM.
In the case of `COc1ccc(C(=O)C2=C(O)C(=O)N(CCN3CCNCC3)C2c2ccccc2F)cc1` (centres undefined), the IC50 is more than 1000 µM in test [1] and 630 µM in test [2].
The matching figures for `O=c1oc2c(CN(CCO)CCO)c(O)ccc2cc1-c1nc2ccccc2s1`: 850 µM and 350 µM.
Taken in the same sequence, the figures for `CCOC(=O)C1=C(O)/C(=C\c2ccc(CNC(=O)C(=O)Nc3ccccc3)o2)N=C1C` were more than 100 µM and 40 µM.
As for `COC(=O)c1c(NC(=O)CC2Nc3ccccc3NC2=O)sc2c1CCCC2` (centres undefined), the IC50 in test [1] and in test [2] was more than 100 µM each time.
In the case of `COc1ccc(C2C(C(=O)c3ccco3)=C(O)C(=O)N2CCN2CCOCC2)c(OC)c1` (centres undefined), the IC50 in test [1] was more than 1000 µM; in test [2], 395 µM.
Taken in the same sequence, the figures for `COc1ccc(C2C(C(=O)c3ccccc3)=C(O)C(=O)N2CCCO)cc1OC` (centres undefined) were more than 100 µM and more than 100 µM.
Taken in the same sequence, the figures for `CCOC(=O)c1c(NC(=O)CC2Sc3ccc(C(F)(F)F)cc3NC2=O)sc2c1CCCC2` (centres undefined) were more than 100 µM and more than 100 µM.
Taken in the same sequence, the figures for `COCCCNS(=O)(=O)c1ccc(Oc2cc(O)c3c(c2O)C(=O)c2ccccc2C3=O)cc1` were 100 µM and 23 µM.
Regarding `O=C(C1=C(O)C(=O)N(CCCN2CCOCC2)C1c1ccccc1F)c1ccc(F)cc1` (centres undefined), the IC50 in test [1] and in test [2] was more than 1000 µM in each case.
For `CN(C)CCCN1C(=O)C(O)=C(C(=O)c2cccs2)C1c1cccs1` (centres undefined), the IC50 in test [1] and in test [2] was more than 100 µM in each case.
On to `NCCCNc1ccc2c3c(nn2CCNCCO)-c2c(O)ccc(O)c2C(=O)c13` [PIROXANTRONE], for which the IC50 in test [1] turned out to be 18 µM; in test [2] it was 9 µM.
`COc1ccc(C2C(C(=O)c3ccc(F)cc3)=C(O)C(=O)N2CCN(C)C)cc1OC` (centres undefined): the IC50 in test [1] and in test [2] was more than 1000 µM in each case.
With `CCOC(=O)c1c(NC(=O)c2cc3ccccc3oc2=O)sc(C(N)=O)c1C`, the IC50 turned out to be 90 µM in test [1] and 56 µM in test [2].
Taken in the same sequence, the figures for `O=C(NCCCO)c1ccc(CSc2nc(O)c3c4c(sc3n2)CCC4)cc1` were more than 100 µM and more than 100 µM.
Take `CCN(CC)CCN1C(=O)C(O)=C(C(=O)c2ccccc2)C1c1ccc(OC)cc1OC` (centres undefined): the IC50 in test [1] and in test [2] was more than 1000 µM in each case.
Take `Cc1ccc(C(=O)C2=C(O)C(=O)N(CCN(C)C)C2c2ccccc2F)cc1` (centres undefined): the IC50 in test [1] and in test [2] was more than 1000 µM in each case.
